Measurements collected from several papers.
Compare with care: the assays were run in different laboratories.
Effect on: cell growth or viability

C=CC(=O)c1cccnc1Nc1cccc(C(F)(F)F)c1
GI50 (HCT-15; SRB; 48 h): 15400 nM

CN1CCc2cc(Nc3ncc(C4CC4)c(NCCCNC(=O)C4CCC4)n3)ccc2C1
GI50 (K562; MTT; 72 h): > 1000 nM

COc1cc2c3c(n(CCCn4ccnc4)c(=O)c2cc1OC)-c1nc2c(cc1C3=O)OCO2
IC50 (K562; MTS; 72 h): 580 nM

Cc1sc2c(c1C)C(c1ccc(Cl)cc1)=N[C@@H](CC(=O)NCCCCCCCCNC(=O)COc1cccc3c1C(=O)N(C1CCC(=O)NC1=O)C3=O)c1nnc(C)n1-2 (stereo partly drawn)
IC50 (K562; ATP luminescence): 343 nM

C=C(F)C(=O)N1CCN(c2nc(OC[C@@H]3CCCN3C)nc3c2CCN(c2cccc4cccc(Cl)c24)C3)C[C@@H]1CC#N
IC50 (HCT-15; ATP luminescence; 3D culture): > 1000 nM

O=C(Nc1ccc(OC(F)(F)Cl)cc1)c1cnc(N2CC[C@@H](O)C2)c(-c2cc[nH]n2)c1
GI50 (K562; MTT; 72 h): 0.72 nM

COc1cc2c3c(n(CCCNC(C)C)c(=O)c2cc1OC)-c1nc2c(cc1C3=O)OCO2
IC50 (K562; MTS; 72 h): 182 nM

O=C(O)c1ccccc1Nc1cccc(C(F)(F)F)c1
GI50 (HCT-15; SRB; 48 h): > 30000 nM

Cc1cc(C)c(CNC(=O)c2cc(Cl)c3c(c2C)O[C@@](C)([C@H]2CC[C@H](N(C)C)CC2)O3)c(=O)[nH]1
GI50 (HT-1376; ATP luminescence; 18 days): 18 nM

O=C(NO)c1ccc(CNc2nc3cccc(-c4ccc5c(c4)OCO5)n3n2)cc1
GI50 (SN12C; SRB): 720 nM

O=C(C=Cc1ccccc1)Nc1cc(-c2ccnc(N3CCC(O)CC3)c2)ccn1
IC50 (MCF-10A; MTT; 72 h): 3330 nM

C=CC(=O)c1cccnc1Nc1cc(C(F)(F)F)ccc1OC
GI50 (HCT-15; SRB; 48 h): 6960 nM

C=CC(=O)N1CCN(c2nc(=O)n(-c3c(C)ccnc3C(C)C)c3nc(-c4c(O)cccc4F)c(F)cc23)[C@@H](C)C1
IC50 (NCI-H1373; ATP luminescence): 48.4 nM

COc1ccc(N)cc1-c1c[nH]c2ncc(-c3cncc(C(=O)N(C)C)c3)cc12
GI50 (K562; MTT; 72 h): 175 nM

CC(C)C[C@@H]1NC(=O)[C@@H](N(C)C(=O)[C@H](CC2CCC2)NC(=O)[C@@H]2C[C@@H](F)CN2C(=O)C2(C(F)(F)F)CC(F)(F)C2)CCCCNC(=O)C2(CC2)NC(=O)[C@H](Cc2cc(Cl)ccc2Cl)N(C)C1=O
GI50 (NCI-H446; MTT; 5 days): 65 nM

CN(C)C(=O)c1cncc(-c2cnc3[nH]cc(-c4ccccc4C#N)c3c2)c1
GI50 (K562; MTT; 72 h): 591 nM

CCC[C@H]1NC(=O)[C@H](Cc2cc(Cl)ccc2-c2cnn(C)c2)N(C)C(=O)[C@H](CC(C)C)NC(=O)[C@@H](N(C)C(=O)[C@H](CCCCN2CCOCC2)NC(=O)[C@@H](c2cccnc2)C2CCCCC2)CCCCNC1=O
GI50 (NCI-H446; MTT; 5 days): 4200 nM

C=CC(=O)NC1CCN(c2ncc3ncnc(Nc4ccc(Oc5ccc6c(c5)ncn6C)c(C)c4)c3n2)CC1
EC50 (NCI-H1373): 137000 nM
